In PMC7161550 (British Journal of Pharmacology, 2020):
“And” between values parts separate entries of the source, which are not always exact repeats. Identical values can stand only once. “Also recorded” adds a separate entry of the source. Like-named read-outs stand apart in the source and are kept apart here.

Columns and labels:
[1] = target: T1, rat brain fatty acid amide hydrolase (Rattus norvegicus, UniProt P97612); experiment: FAAH progression curves, kinetic constants k obs and k inact/K I; type: biochemical; settings: inhibition of rat brain FAAH, 37°C
T1 sequence (P97612 1-579): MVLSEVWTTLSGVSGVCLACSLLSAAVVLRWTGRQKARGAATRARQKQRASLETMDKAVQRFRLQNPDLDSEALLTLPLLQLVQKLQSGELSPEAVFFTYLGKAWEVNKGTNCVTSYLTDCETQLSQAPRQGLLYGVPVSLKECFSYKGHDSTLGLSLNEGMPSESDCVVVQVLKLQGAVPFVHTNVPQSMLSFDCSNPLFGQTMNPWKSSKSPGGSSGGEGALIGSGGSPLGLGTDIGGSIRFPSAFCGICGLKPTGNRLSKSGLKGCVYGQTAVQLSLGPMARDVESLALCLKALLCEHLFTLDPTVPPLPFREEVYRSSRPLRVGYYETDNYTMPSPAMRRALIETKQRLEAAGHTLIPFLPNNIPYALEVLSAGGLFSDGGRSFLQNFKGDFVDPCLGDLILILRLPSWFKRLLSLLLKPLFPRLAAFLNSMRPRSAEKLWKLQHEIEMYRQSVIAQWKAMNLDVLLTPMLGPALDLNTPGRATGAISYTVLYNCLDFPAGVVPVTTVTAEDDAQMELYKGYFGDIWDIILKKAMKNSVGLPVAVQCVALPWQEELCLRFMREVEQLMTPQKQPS

[2] = target: T2, human recombinant fatty acid amide hydrolase (FAAH) (Homo sapiens, UniProt O00519); experiment: FAAH activity in intact COS‐hFAAH cells; type: cell-based
T2 sequence (O00519 1-579): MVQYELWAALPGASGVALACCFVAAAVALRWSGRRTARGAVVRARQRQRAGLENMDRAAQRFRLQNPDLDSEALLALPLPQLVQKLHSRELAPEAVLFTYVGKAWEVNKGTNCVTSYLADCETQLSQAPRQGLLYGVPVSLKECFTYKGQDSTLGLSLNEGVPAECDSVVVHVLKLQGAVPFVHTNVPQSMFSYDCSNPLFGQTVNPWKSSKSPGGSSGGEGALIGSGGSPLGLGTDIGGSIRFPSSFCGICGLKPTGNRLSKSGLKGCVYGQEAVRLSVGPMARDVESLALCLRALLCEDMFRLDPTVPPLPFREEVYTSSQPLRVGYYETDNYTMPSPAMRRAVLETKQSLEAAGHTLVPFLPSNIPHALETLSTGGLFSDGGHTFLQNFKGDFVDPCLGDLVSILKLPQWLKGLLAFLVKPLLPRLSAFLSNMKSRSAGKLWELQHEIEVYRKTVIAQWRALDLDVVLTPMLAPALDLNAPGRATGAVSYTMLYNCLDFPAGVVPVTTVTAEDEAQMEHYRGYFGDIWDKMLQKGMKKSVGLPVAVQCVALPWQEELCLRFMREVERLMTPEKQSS

[3] = tested on: COS‐hFAAH cells; experiment: Quantification of compounds in COS‐hFAAH supernatant, cell lysates and medium; type: in vitro ADME; settings: 1, 3 and 24 hr
[4] = target: T3, mouse liver fatty acid amide hydrolase (FAAH) (Mus musculus, UniProt O08914); experiment: Ex vivo FAAH activity in mouse liver after oral administration; settings: for ED50 [95% CI] Liver: 8 hr after oral administration
T3 sequence (O08914 1-579): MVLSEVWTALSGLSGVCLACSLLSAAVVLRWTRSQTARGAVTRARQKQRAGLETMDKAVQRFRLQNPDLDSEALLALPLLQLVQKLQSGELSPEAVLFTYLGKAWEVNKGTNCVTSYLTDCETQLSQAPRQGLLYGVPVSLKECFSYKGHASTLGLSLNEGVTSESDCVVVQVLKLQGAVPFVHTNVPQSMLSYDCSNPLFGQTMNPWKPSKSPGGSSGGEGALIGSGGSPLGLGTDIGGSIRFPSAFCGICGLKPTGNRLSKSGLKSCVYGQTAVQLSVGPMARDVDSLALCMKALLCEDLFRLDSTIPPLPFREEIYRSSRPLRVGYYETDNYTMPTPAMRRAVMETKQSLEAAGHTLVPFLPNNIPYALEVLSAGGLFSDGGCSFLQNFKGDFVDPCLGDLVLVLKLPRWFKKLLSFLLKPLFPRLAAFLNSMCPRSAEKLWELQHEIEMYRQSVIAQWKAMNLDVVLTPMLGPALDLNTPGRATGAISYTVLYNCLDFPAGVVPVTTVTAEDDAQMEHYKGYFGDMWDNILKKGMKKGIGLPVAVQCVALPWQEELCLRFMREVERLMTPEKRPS
Summary of the method: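 Liver and half-brain were collected into FAAH membrane buffer (3 mM MgCl2, 1 mM EDTA, 50 mM Tris HCl, pH 7.4) and stored at −20°C. Homogenates (15 μg protein brain, 5 μg liver) were pre-incubated 15 min at 37°C. AEA + 3H‑AEA + BSA was added for 10 min (brain) or 7 min (liver), then charcoal. Scintillation counting gave % remaining activity versus controls after blank subtraction.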

[5] = tested on: brain fatty acid amides (AEA, PEA, OEA); experiment: Fatty acid amides; type: in vivo; settings: mouse brain, 8 hr
Summary of the method: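 Frozen brains were thawed at 4°C and weighed. Each sample was extracted with chloroform:MeOH (2:1) plus 0.1 M phosphate buffer, pH 5.6. Deuterated internal standards were spiked in: AEA‑d8, PEA‑d4 and OEA‑d2 for the fatty acid amides, and 2‑AG‑d8 for 2‑AG.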

[6] = tested on: 229 assays for receptors, enzymes, transporters, ion channels, hormones, growth factors and inflammatory mediators; type: binding; settings: 10 and 50 μM
[7] = target: T4, fatty acid amide hydrolase (Rattus norvegicus, UniProt P97612); experiment: Gel‐based competitive ABPP in vitro, TAMRA‐FP probe, rat brain fractions; type: biochemical; settings: 1 hr
T4 sequence (P97612 1-579): T1 sequence (P97612 1-579)
Summary of the method: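 Rat brain membrane and soluble protein extracts (200 μg) were incubated 1 hr at room temperature with test compound at 1 nM–100 μM, DMSO vehicle or PMSF 3 mM. Active serine hydrolases were then labelled with TAMRA‑FP probe (2 μM final) for 1 hr at room temperature. Bands were visualized by in-gel fluorescence.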

Compound	k inact/K I [1]	detection in cell lysates [3]	stability in cellular media over time [3]	AEA ([5]; 0.01 mg·kg^−1 p.o.)	OEA ([5]; 0.01 mg·kg^−1 p.o.)	PEA ([5]; 0.01 mg·kg^−1 p.o.)	AEA ([5]; 0.03 mg·kg^−1 p.o.)	OEA ([5]; 0.03 mg·kg^−1 p.o.)	PEA ([5]; 0.03 mg·kg^−1 p.o.)	AEA ([5]; 0.1 mg·kg^−1 p.o.)	OEA ([5]; 0.1 mg·kg^−1 p.o.)	PEA ([5]; 0.1 mg·kg^−1 p.o.)	AEA ([5]; 0.3 mg·kg^−1 p.o.)	OEA ([5]; 0.3 mg·kg^−1 p.o.)	PEA ([5]; 0.3 mg·kg^−1 p.o.)	off‐target activity at the sites studied [6]	concentration that completely inhibited the band corresponding to the MW of FAAH [7]	other results
CN(C(=O)n1cnc(-c2ccc[n+]([O-])c2)c1)C1CCCCC1 [BIA 10‐2474, 3‐(1‐(cyclohexyl (methyl)carbamoyl)‐1H‐imidazol‐4‐yl)pyridine 1‐oxide]	1,243 M·s^−1	undetectable	stable	89.5 ± 9.3 % of control	109.1 ± 8.6 % of control	107.2 ± 8.8 % of control	87.0 ± 10.3 % of control	143.1 ± 30.6 % of control	178.6 ± 62.7 % of control	136.8 ± 16.4 % of control	676.5 ± 89.8 % of control	1027.6 ± 148.0 % of control	172.1 ± 29.5 % of control	804.0 ± 107.6 % of control	1,223.3 ± 159.6 % of control	no significant activity	100 µM	fold less potent than PF‐04457845 in inhibiting human FAAH in situ [2]: 10 fold; IC50 ([2]; IC50 [95% CI], incubation 1 hr): 74.4 nM; IC50 ([2]; IC50 [95% CI], incubation 3 hr): 42.5 nM; IC50 ([2]; IC50 [95% CI], incubation 24 hr): 18 nM; IC50 ([2]; IC50 values over all incubation times, intact cells expressing human FAAH): 18 to 74 nM; ED50 [95% CI] Liver ([4]; 480 min): 6.2 μg·kg^−1 and 6.2 [4.8, 7.9] μg·kg^−1; inhibition at 0.1 mg/kg ([4]; po, read-out: inhibition of liver FAAH): > 96.5%
O=C(Nc1cccnn1)N1CCC(=Cc2cccc(Oc3ccc(C(F)(F)F)cn3)c2)CC1 [PF‐04457845]	167,333 M·s^−1	detected	not stable	220.2 ± 46.9 % of control	837.5 ± 115.5 % of control	984.3 ± 107.1 % of control	257.6 ± 16.9 % of control	886.1 ± 42.6 % of control	1073.1 ± 85.1 % of control	268.7 ± 10.8 % of control	933.4 ± 17.5 % of control	1080.9 ± 62.0 % of control	309.4 ± 16.6 % of control	961.4 ± 48.2 % of control	1,141.9 ± 56.3 % of control	active at a number of sites; also recorded: significant activity at several receptors, transporters and ion channels	0.1 µM	IC50 ([2]; read-out: IC50 [95% CI], incubation 1 hr): 4.3 nM; IC50 ([2]; read-out: IC50 [95% CI], incubation 3 hr): 3.4 nM; liver FAAH activity, % of control levels ([4]; 0.1 mg·kg^−1 p.o., 48 hr): 72.3%; inhibition of hepatic FAAH, mean values ([4]; 0.1 mg·kg^−1 p.o., over 24 hr): above 88.7%; ED50 [95% CI] Liver [4]: 2.0 [1.8, 2.2] μg·kg^−1; AEA ([5]; 0.003 mg·kg^−1 p.o.): 88.5 ± 7.5 % of control; OEA ([5]; 0.003 mg·kg^−1 p.o.): 97.1 ± 8.0 % of control; PEA ([5]; 0.003 mg·kg^−1 p.o.): 100.6 ± 16.4 % of control
